Rows were chosen to be rich in hits. Some 2.2% of all compounds tested hit in one or more screens of this group.
Wee1 stabilizer – inhibitors of human Wee1 degradation; AID 1321; reporter increase, % at 5 µM; HeLa Luc-Wee1K328M stability, luciferase luminescence; 100% = proteasome inhibitor MG132 effect; hit rate 1.2% among 220,000;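 active means activation above the mean of all tested compounds plus 3 SD, set per screening run, cut at about 8.8% in these data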;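 further: cells exposed to compound for 20 h before luminescence read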
p97 inhibitor – inhibitors of human p97 ATPase; P55072; recombinant p97 ATPase, Kinase-Glo ATP luminescence, 3 h; inhibition, % at 8 µM; hit rate 0.42% among 220,000; AID 1481; in the data active means inhibition above about 15%
Arbovirus inh – arbovirus infection inhibition | inhibition, % at 10 µM | hit rate 0.37% among 200,000 | arbovirus infection cell-based antiviral screen; in the data active means inhibition above about 30%
Redox H2O2 prof – compounds producing H2O2 with reducing agent – biochemical, NIH compound library profiling, artefact control for MLSCN library redox annotation, primary screen; DTT-dependent redox cycling H2O2, phenol red/HRP absorbance; 100% = 100 µM peroxide control, 0% = buffer; activation, % at 10 µM; hit rate 0.03% among 200,000; AID 878;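 active means activation of at least 50% relative to the plate's high and low controls in the primary single-dose screen; inactive means activation below 50%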;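 further: compound incubated with DTT at 0.8 mM final as the reducing agent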
PKD1 inh – blocks activity of human protein kinase D1; Q15139; hit rate 0.056% among 200,000; AID 797; PKD1 kinase fluorescence polarization assay; inhibition, % (concentration not given with the values); in the data active means inhibition above about 50%
RBBP9 inh – blocks human serine hydrolase RBBP9 | O75884 | recombinant RBBP9, FP-Rh probe fluorescence polarization | inhibition, % at 7.94 µM | hit rate 0.2% among 220,000 | AID 1515;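 active means inhibition above the campaign mean of all tested compounds plus 3 SD, cut at about 14% in these data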
Target sequence (O75884 whole entry, looked up): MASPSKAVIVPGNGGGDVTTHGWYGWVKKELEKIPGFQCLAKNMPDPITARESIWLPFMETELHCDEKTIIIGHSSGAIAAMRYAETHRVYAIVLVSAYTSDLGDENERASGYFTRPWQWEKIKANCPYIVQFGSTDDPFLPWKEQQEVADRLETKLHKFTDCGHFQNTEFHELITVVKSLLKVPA
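Test system: recombinant human RBBP9. Quantity: 2.5 µM RBBP9 dispensing solution, before mixing. Detection: FP readout at 525/598 nm. Reagent: Serine-hydrolase probe FP-Rh, 375 nM pre-mixing. Measure: % inhibition. Control set: DMSO-treated enzyme wells and wells lacking RBBP9. Buffer or medium: Tris-NaCl-Pluronic buffer, pH 8.0. Times: preincubation 30 min plus labeling 45 min at 25 °C.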
Numbers stand for hits; - = inactive; . = not tested or not shown.

SMILES	Wee1 stabilizer	p97 inhibitor	Arbovirus inh	Redox H2O2 prof	PKD1 inh	RBBP9 inh
COc1cc(OC)cc(C(=O)N2CCC(n3c(C)nc4cc(F)ccc43)CC2)c1	-	-	-	-	-	-
C=C(C)c1nc(N)nc(N)n1	-	-	-	-	-	-
Cn1c(=O)c2c(nc(N3CCN(Cc4ccccc4)CC3)n2CCCc2ccccc2)n(C)c1=O	10.0	-	-	-	-	-
CCCCNC(=O)c1onc(CSc2cccc(C)c2)c1C(=O)O	-	-	-	-	-	-
CCN1CCN(c2oc(COc3ccc(Cl)cc3)nc2C#N)CC1	9.1	-	.	.	.	-
Cc1cc(C)nc(N2CCC(C(=O)NNC(=O)c3ccc(Cl)cc3)CC2)n1	-	-	.	.	.	-
CC12COC3(C(=O)Nc4ccccc4)CC1CCC32C (stereo unspecified)	-	-	-	-	-	-
O=C(CSc1nc2ccccc2[nH]1)c1ccco1	-	-	-	-	-	-
COc1cc(C)c(C)cc1S(=O)(=O)N1CCN(Cc2ccc3c(c2)OCO3)CC1	-	-	-	-	-	-
CC(C)Cc1cc(CN2CCCC(CO)(Cc3cccc(Cl)c3)C2)[nH]n1 (stereo unspecified)	-	-	-	-	-	-
CCCCCc1nnc(NC(=O)C2COc3ccccc3O2)s1 (stereo unspecified)	-	-	46	-	-	-
O=C(NC1CCCC1)c1sc(=S)n2c1[nH]c(=O)c1ccccc12	-	-	-	-	-	-
CC1=NN(c2ccc(F)cc2)C(=O)C1C(c1cccc(O)c1)c1c(C)[nH]n(-c2ccc(F)cc2)c1=O (stereo unspecified)	-	33.2	-	-	-	-
CCSc1cnc(-c2ccccc2)n1CC	-	-	-	-	-	-
O=C1CC(/C=C/c2ccc([N+](=O)[O-])cc2)=Nc2ccccc2N1	-	-	.	.	.	-
O=C(NC(=O)c1ccccc1O)c1ccc(C(F)(F)F)cc1	9.1	-	.	.	.	-
Cc1csc(NC(=O)C2=NN(c3ccccc3)C(=O)CC2)n1	-	-	-	-	-	-
O=C1CC(N2CCN(S(=O)(=O)c3cccc(C(F)(F)F)c3)CC2)C(=O)N1Cc1ccccc1 (stereo unspecified)	-	-	-	-	-	-
COC(=O)C1=C(C(=O)OC)C2C(C)=CC(C)=CN2C(C(=O)OC)=C1C(=O)OC (stereo unspecified)	-	-	-	-	-	-
CCOC(=O)c1sc(-c2ccc(OC)cc2)cc1N	10.6	-	-	-	-	-
O=C1N=c2ccccc2=C1c1sc(Nc2ccc(O)cc2)nc1O	-	-	36	-	-	-
Cc1ccc(-n2[nH]c(C)c(/C=N/NC(=O)c3ccc([N+](=O)[O-])cc3)c2=O)c(C)c1	-	-	-	-	-	-
N#Cc1sc2nc(-c3cccs3)cc(-c3ccc(F)cc3)c2c1N	-	-	37	-	-	-
Cc1cccc(N=C2NC(=O)/C(=C3/C(=O)N(C)c4ccccc43)S2)c1C	-	-	43.2	-	-	-
Cc1ccnc(N(C(=O)Nc2ccccc2)C2=NCC(C)(C)S2)c1	9.7	-	.	.	.	-
SMILES	Wee1 stabilizer	p97 inhibitor	Arbovirus inh	Redox H2O2 prof	PKD1 inh	RBBP9 inh
COc1ccc(C(=O)Nc2ccccc2C(=O)O)cc1Cl	-	-	56	-	-	-
COc1cc(/C=N/NC(=O)COc2ccc(-n3cnnn3)cc2)ccc1OCC(N)=O	9.2	-	.	.	.	-
O=C(NC(=S)Nc1ccc(Cc2ccncc2)cc1)c1ccc(F)cc1	-	-	-	-	-	-
CCc1ccc(CCC(=O)Nc2ccccc2C(=O)O)o1	-	-	38	-	-	-
Oc1c(N=Nc2ccccc2)sc2ccccc12	9.8	-	.	.	.	-
COc1cc(C(=O)O)ccc1OCC(=O)N1CCOCC1	-	-	-	-	-	-
CN(Cc1ccccc1)c1nc(N)c([N+](=O)[O-])c(NCc2ccccc2)n1	-	-	36.2	-	-	-
S=C(NCc1ccccc1)N1CCn2cccc2C1c1cccnc1 (stereo unspecified)	-	-	33.8	-	-	-
Cc1ccc(NCc2nnc(SCC(=O)NCCc3ccccc3)n2C)cc1	-	-	-	-	-	-
O=C(O)c1ccc2c(=O)n3c(nc2c1)/C(=C/c1ccccc1C(F)(F)F)CCCC3	-	-	-	-	-	-
COc1ccc(F)cc1S(=O)(=O)Nc1cccc(C(=O)O)c1	-	-	-	-	-	-
